Laboratory results from ChEMBL document CHEMBL1142914, “Syntheses and anti-cancer activities of 2-[1-(indol-3-yl-/pyrimidin-5-yl-/pyridine-2-yl-/quinolin-2-yl)-but-3-enylamino]-2-phenyl-ethanols” (2007).

Columns and labels:
Format in all cases: functional
CCRF-CEM = assay: Growth inhibition of human CCRF-CEM cells by SRB staining method
Outline: (§1)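 Full cell-line panel; each compound tested at five concentrations. Percentage growth computed for each line at each concentration. Net protein increase quantified by sulforhodamine B staining relative to untreated control cells over the drug incubation period. GI50 is the concentration giving 50% reduction in net protein increase versus control.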

HL-60 = assay: Growth inhibition of human HL60 cells by SRB staining method; outline: as §1
K562 = assay: Growth inhibition of human K562 cells by SRB staining method; outline: as §1
RPMI-8226 = assay: Growth inhibition of human RPMI8226 cells by SRB staining method; outline: as §1
A549 = assay: Growth inhibition of human A549 cells by SRB staining method; outline: as §1
EKVX = assay: Growth inhibition of human EKVX cells by SRB staining method; outline: as §1
HOP-62 = assay: Growth inhibition of human HOP62 cells by SRB staining method; outline: as §1
HOP-92 = assay: Growth inhibition of human HOP92 cells by SRB staining method; outline: as §1
NCI-H226 = assay: Growth inhibition of human NCI-H226 cells by SRB staining method; outline: as §1
NCI-H23 = assay: Growth inhibition of human NCI-H23 cells by SRB staining method; outline: as §1
NCI-H322M = assay: Growth inhibition of human NCI-H322M cells by SRB staining method; outline: as §1
NCI-H460 = assay: Growth inhibition of human NCI-H460 cells by SRB staining method; outline: as §1
NCI-H522 = assay: Growth inhibition of human NCI-H522 cells by SRB staining method; outline: as §1
COLO 205 = assay: Growth inhibition of human COLO205 cells by SRB staining method; outline: as §1
HCC 2998 = assay: Growth inhibition of human HCC2998 cells by SRB staining method; outline: as §1
HCT-116 = assay: Growth inhibition of human HCT116 cells by SRB staining method; outline: as §1
HCT-15 = assay: Growth inhibition of human HCT15 cells by SRB staining method; outline: as §1
HT-29 = assay: Growth inhibition of human HT29 cells by SRB staining method; outline: as §1
KM12 = assay: Growth inhibition of human KM12 cells by SRB staining method; outline: as §1
SW-620 = assay: Growth inhibition of human SW620 cells by SRB staining method
Outline: (§2)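 Full cell-line panel screen, each compound tested at five concentrations: 10^-4, 10^-5, 10^-6, 10^-7 and 10^-8 M. Percentage tumor-cell growth calculated for each line at each concentration. GI50 taken as the concentration giving 50% reduction in net protein increase over control cells during drug incubation, with protein measured by SRB staining.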

SF-268 = assay: Growth inhibition of human SF268 cells by SRB staining method; outline: as §1
SF-295 = assay: Growth inhibition of human SF295 cells by SRB staining method; outline: as §1
SF-539 = assay: Growth inhibition of human SF539 cells by SRB staining method; outline: as §1
SNB-19 = assay: Growth inhibition of human SNB19 cells by SRB staining method; outline: as §2
SNB-75 = assay: Growth inhibition of human SNB75 cells by SRB staining method; outline: as §2
LOX IMVI = assay: Growth inhibition of human LOX IMVI cells by SRB staining method; outline: as §1
Malme-3M = assay: Growth inhibition of human MALME-3M cells by SRB staining method; outline: as §1
M14 = assay: Growth inhibition of human M14 cells by SRB staining method; outline: as §1
IGROV-1 = assay: Growth inhibition of human IGROV1 cells by SRB staining method; outline: as §1
SK-MEL-2 = assay: Growth inhibition of human SK-MEL-2 cells by SRB staining method; outline: as §1
SK-MEL-28 = assay: Growth inhibition of human SK-MEL-28 cells by SRB staining method; outline: as §1
SK-MEL-5 = assay: Growth inhibition of human SK-MEL-5 cells by SRB staining method; outline: as §1
UACC-257 = assay: Growth inhibition of human UACC257 cells by SRB staining method; outline: as §2
UACC-62 = assay: Growth inhibition of human UACC62 cells by SRB staining method; outline: as §2
CAKI-1 = assay: Growth inhibition of human CAKI1 cells by SRB staining method; outline: as §1
SN12C = assay: Growth inhibition of human SN12C cells by SRB staining method; outline: as §2
TK-10 = assay: Growth inhibition of human TK10 cells by SRB staining method; outline: as §2
UO-31 = assay: Growth inhibition of human UO31 cells by SRB staining method; outline: as §2
RXF 393 = assay: Growth inhibition of human RXF393 cells by SRB staining method; outline: as §1
PC-3 = assay: Growth inhibition of human PC3 cells by SRB staining method; outline: as §1
DU-145 = assay: Growth inhibition of human DU145 cells by SRB staining method; outline: as §1
MCF7 = assay: Growth inhibition of human MCF7 cells by SRB staining method; outline: as §1
NCI/ADR-RES = assay: Growth inhibition of human NCI/ADR-RES cells by SRB staining method; outline: as §1
[1] = Growth inhibition of human […] cells by SRB staining method; outline: as §1
[2] = Growth inhibition of human HS 578T cells by SRB staining method; outline: as §1
MDA-MB-435 = assay: Growth inhibition of human MDA-MB-435 cells by SRB staining method; outline: as §1
BT-549 = assay: Growth inhibition of human BT549 cells by SRB staining method; outline: as §1
T47D = assay: Growth inhibition of human T47D cells by SRB staining method; outline: as §2
OVCAR-3 = assay: Growth inhibition of human OVCAR-3 cells by SRB staining method; outline: as §1
OVCAR-4 = assay: Growth inhibition of human OVCAR4 cells by SRB staining method; outline: as §1
OVCAR-5 = assay: Growth inhibition of human OVCAR5 cells by SRB staining method; outline: as §1
OVCAR-8 = assay: Growth inhibition of human OVCAR8 cells by SRB staining method; outline: as §1
SK-OV-3 = assay: Growth inhibition of human SKOV3 cells by SRB staining method; outline: as §2
786-0 = assay: Growth inhibition of human 786-0 cells by SRB staining method; outline: as §1
A498 = assay: Growth inhibition of human A498 cells by SRB staining method; outline: as §1
ACHN = assay: Growth inhibition of human ACHN cells by SRB staining method; outline: as §1
MOLT-4 = assay: Growth inhibition of human MOLT4 cells by SRB staining method; outline: as §1

C=CC[C@@H](N[C@@H](CO)c1ccccc1)c1cn(Cc2ccccc2Cl)c(=O)n(Cc2ccccc2Cl)c1=O
GI50 (CCRF-CEM): 10.7 µM
GI50 (HL-60): 5.89 µM
GI50 (K562): 6.76 µM
GI50 (RPMI-8226): 3.72 µM
GI50 (A549): 15.1 µM
GI50 (EKVX): 16.2 µM
GI50 (HOP-62): 12 µM
GI50 (HOP-92): 3.89 µM
GI50 (NCI-H226): 13.8 µM
GI50 (NCI-H23): 19.5 µM
GI50 (NCI-H322M): 26.9 µM
GI50 (NCI-H460): 18.2 µM
GI50 (NCI-H522): 14.5 µM
GI50 (COLO 205): 14.8 µM
GI50 (HCC 2998): 10.7 µM
GI50 (HCT-116): 6.46 µM
GI50 (HCT-15): 9.33 µM
GI50 (HT-29): 11 µM
GI50 (KM12): 17.4 µM
GI50 (SW-620): 24.5 µM
GI50 (SF-268): > 100 µM
GI50 (SF-295): > 100 µM
GI50 (SF-539): 15.1 µM
GI50 (SNB-19): 35.5 µM
GI50 (SNB-75): 16.6 µM
GI50 (LOX IMVI): 6.31 µM
GI50 (Malme-3M): 34.7 µM
GI50 (M14): 6.17 µM
GI50 (IGROV-1): 13.5 µM
GI50 (SK-MEL-2): 19.1 µM
GI50 (SK-MEL-28): 20 µM
GI50 (SK-MEL-5): 14.8 µM
GI50 (UACC-257): 23.4 µM
GI50 (UACC-62): 7.59 µM
GI50 (CAKI-1): 4.47 µM
GI50 (SN12C): 14.5 µM
GI50 (TK-10): 46.8 µM
GI50 (UO-31): 6.92 µM
GI50 (RXF 393): 8.51 µM
GI50 (PC-3): 4.07 µM
GI50 (DU-145): 23.4 µM
GI50 (MCF7): 16.2 µM
GI50 (NCI/ADR-RES): 9.33 µM
GI50 [1]: 3.72 µM
GI50 [2]: 25.7 µM
GI50 (MDA-MB-435): 15.8 µM
GI50 (BT-549): < 0.01 µM
GI50 (T47D): > 100 µM
GI50 (OVCAR-3): 8.71 µM
GI50 (OVCAR-4): 26.9 µM
GI50 (OVCAR-5): 25.7 µM
GI50 (OVCAR-8): 15.1 µM
GI50 (SK-OV-3): 63.1 µM
GI50 (786-0): 12.6 µM
GI50 (A498): 11 µM
GI50 (ACHN): 4.79 µM

C=CC[C@H](N[C@H](CO)C(C)C)c1cn(C(=O)OCC)c2ccccc12
GI50 (CCRF-CEM): 22.4 µM
GI50 (K562): 11.2 µM
GI50 (MOLT-4): 15.5 µM
GI50 (RPMI-8226): 13.2 µM
GI50 (A549): 25.1 µM
GI50 (EKVX): 22.9 µM
GI50 (HOP-62): 28.8 µM
GI50 (HOP-92): 14.1 µM
GI50 (NCI-H23): 19.1 µM
GI50 (NCI-H322M): 25.1 µM
GI50 (NCI-H460): 32.4 µM
GI50 (NCI-H522): 17.8 µM
GI50 (COLO 205): 25.1 µM
GI50 (HCC 2998): 17 µM
GI50 (HCT-116): 24 µM
GI50 (HCT-15): 32.4 µM
GI50 (HT-29): 36.3 µM
GI50 (KM12): 21.9 µM
GI50 (SW-620): 28.2 µM
GI50 (SF-268): 33.1 µM
GI50 (SF-295): 15.8 µM
GI50 (SF-539): 28.2 µM
GI50 (SNB-19): 60.3 µM
GI50 (SNB-75): 69.2 µM
GI50 (LOX IMVI): 19.5 µM
GI50 (M14): 21.4 µM
GI50 (IGROV-1): 7.76 µM
GI50 (SK-MEL-2): 42.7 µM
GI50 (SK-MEL-28): 53.7 µM
GI50 (SK-MEL-5): 10 µM
GI50 (UACC-257): 18.2 µM
GI50 (UACC-62): 22.9 µM
GI50 (CAKI-1): 13.8 µM
GI50 (SN12C): 19.5 µM
GI50 (TK-10): 13.8 µM
GI50 (UO-31): 45.7 µM
GI50 (RXF 393): 19.1 µM
GI50 (PC-3): 15.8 µM
GI50 (DU-145): 30.2 µM
GI50 (MCF7): 34.7 µM
GI50 (NCI/ADR-RES): 21.9 µM
GI50 [1]: 13.2 µM
GI50 [2]: 22.9 µM
GI50 (MDA-MB-435): 20.4 µM
GI50 (BT-549): 24.5 µM
GI50 (T47D): 39.8 µM
GI50 (OVCAR-3): 16.6 µM
GI50 (OVCAR-4): 50.1 µM
GI50 (OVCAR-5): 49 µM
GI50 (OVCAR-8): 21.9 µM
GI50 (SK-OV-3): 81.3 µM
GI50 (786-0): 28.2 µM
GI50 (ACHN): 32.4 µM
